Experimental data reported in ChEMBL document CHEMBL4823270, “A first-in-class anticancer dual HDAC2/FAK inhibitors bearing hydroxamates/benzamides capped by pyridinyl-1,2,4-triazoles” (Eur J Med Chem, 2021).

Columns and labels:
HCT-116 = assay: Growth inhibition of human HCT-116 cells at 10 uM incubated for 24 hrs by MTT assay relative to control; format: functional; conditions: read-out: GI
Method in brief: (§1)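 Cells seeded at 1 × 10^4 per well, cultured overnight, then exposed to 10 μM compound or DMSO (negative control) for 24 h. After a PBS wash, MTT (2 mg/ml) was added for 4 h at 37°C and formazan dissolved in DMSO. OD read at 570 nm. Growth inhibition = 1 − (OD treated/OD control); at least three independent experiments.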

HT-29 = assay: Growth inhibition of human HT-29 cells at 10 uM incubated for 24 hrs by MTT assay relative to control; format: functional; conditions: read-out: GI; method in brief: as §1
K562 = assay: Growth inhibition of human K562 cells at 10 uM incubated for 24 hrs by MTT assay relative to control; format: functional; conditions: read-out: GI; method in brief: as §1
KG-1 = assay: Growth inhibition of human KG-1 cells at 10 uM incubated for 24 hrs by MTT assay relative to control; format: functional; conditions: KG-1, 24 h; method in brief: as §1
A498 [1] = assay: Growth inhibition of human A498 cells at 10 uM incubated for 24 hrs by MTT assay relative to control; format: functional; conditions: read-out: GI; method in brief: as §1
CAKI-1 [2] = assay: Growth inhibition of human CAKI-1 cells at 10 uM incubated for 24 hrs by MTT assay relative to control; format: functional; conditions: read-out: GI; method in brief: as §1
A498 [3] = assay: Antiproliferative activity against human A498 cells assessed as cell growth inhibition incubated for 24 hrs by MTT assay; format: functional, cell-based; conditions: A498, 24 h
CAKI-1 [4] = assay: Antiproliferative activity against human CAKI-1 cells assessed as cell growth inhibition incubated for 24 hrs by MTT assay; format: functional, cell-based; conditions: CAKI-1, 24 h
Histone deacetylase 1 = Histone deacetylase 1 (Homo sapiens, UniProt Q13547); assay: Inhibition of human full-length recombinant HDAC1 preincubated for 5 mins followed by HDAC substrate addition and further incubated for 45 mins by fluorescence microplate reader assay
Sequence of Histone deacetylase 1 (Q13547 whole entry): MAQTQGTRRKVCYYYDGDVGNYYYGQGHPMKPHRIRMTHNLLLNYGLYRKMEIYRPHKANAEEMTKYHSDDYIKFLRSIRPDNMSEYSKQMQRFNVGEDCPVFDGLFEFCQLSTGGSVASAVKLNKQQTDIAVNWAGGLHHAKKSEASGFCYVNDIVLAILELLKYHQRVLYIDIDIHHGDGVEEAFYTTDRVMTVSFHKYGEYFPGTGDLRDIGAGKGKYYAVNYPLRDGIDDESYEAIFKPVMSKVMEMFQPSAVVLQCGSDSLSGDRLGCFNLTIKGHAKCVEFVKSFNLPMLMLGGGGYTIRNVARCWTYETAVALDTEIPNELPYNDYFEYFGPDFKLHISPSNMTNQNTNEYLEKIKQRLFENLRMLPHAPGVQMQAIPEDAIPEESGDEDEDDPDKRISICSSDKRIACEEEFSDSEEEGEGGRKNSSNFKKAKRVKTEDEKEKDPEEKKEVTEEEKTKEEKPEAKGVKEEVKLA

Histone deacetylase 2 = Histone deacetylase 2 (Homo sapiens, UniProt Q92769); assay: Inhibition of human full-length recombinant HDAC2 preincubated for 5 mins followed by HDAC substrate addition and further incubated for 45 mins by fluorescence microplate reader assay
Sequence of Histone deacetylase 2 (Q92769 whole entry): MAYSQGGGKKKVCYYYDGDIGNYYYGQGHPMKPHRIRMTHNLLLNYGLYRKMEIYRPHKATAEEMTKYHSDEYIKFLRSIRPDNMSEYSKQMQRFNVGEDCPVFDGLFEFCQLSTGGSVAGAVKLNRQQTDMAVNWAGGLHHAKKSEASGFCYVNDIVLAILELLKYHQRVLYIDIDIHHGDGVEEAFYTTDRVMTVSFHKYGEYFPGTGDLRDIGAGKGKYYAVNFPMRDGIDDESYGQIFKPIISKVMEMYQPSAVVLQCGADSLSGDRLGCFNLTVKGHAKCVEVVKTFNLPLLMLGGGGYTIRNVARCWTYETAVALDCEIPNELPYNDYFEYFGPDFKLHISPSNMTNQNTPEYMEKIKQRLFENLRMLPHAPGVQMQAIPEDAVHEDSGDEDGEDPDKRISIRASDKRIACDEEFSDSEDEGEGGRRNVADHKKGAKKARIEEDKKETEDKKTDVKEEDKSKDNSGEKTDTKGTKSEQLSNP

Histone deacetylase 3 = Histone deacetylase 3 (Homo sapiens, UniProt O15379); assay: Inhibition of human full-length recombinant HDAC3 preincubated for 5 mins followed by HDAC substrate addition and further incubated for 45 mins by fluorescence microplate reader assay
Sequence of Histone deacetylase 3 (O15379 whole entry): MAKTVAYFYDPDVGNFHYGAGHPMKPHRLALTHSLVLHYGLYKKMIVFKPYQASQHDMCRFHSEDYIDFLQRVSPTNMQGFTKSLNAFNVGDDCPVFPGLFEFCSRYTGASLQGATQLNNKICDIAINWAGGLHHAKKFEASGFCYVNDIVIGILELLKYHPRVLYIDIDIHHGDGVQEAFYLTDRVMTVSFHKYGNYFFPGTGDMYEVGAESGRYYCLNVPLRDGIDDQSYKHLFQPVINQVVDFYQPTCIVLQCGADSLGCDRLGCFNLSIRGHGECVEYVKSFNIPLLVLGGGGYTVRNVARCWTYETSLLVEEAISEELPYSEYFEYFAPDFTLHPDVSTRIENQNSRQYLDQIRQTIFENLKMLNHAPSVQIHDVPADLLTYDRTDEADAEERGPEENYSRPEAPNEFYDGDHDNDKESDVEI

[5] = molecular target: T1, Protein deacetylase HDAC6 (Homo sapiens, UniProt Q9UBN7); assay: Inhibition of human full-length recombinant HDAC6 preincubated for 5 mins followed by HDAC substrate addition and further incubated for 45 mins by fluorescence microplate reader assay
T1 sequence (Q9UBN7 whole entry): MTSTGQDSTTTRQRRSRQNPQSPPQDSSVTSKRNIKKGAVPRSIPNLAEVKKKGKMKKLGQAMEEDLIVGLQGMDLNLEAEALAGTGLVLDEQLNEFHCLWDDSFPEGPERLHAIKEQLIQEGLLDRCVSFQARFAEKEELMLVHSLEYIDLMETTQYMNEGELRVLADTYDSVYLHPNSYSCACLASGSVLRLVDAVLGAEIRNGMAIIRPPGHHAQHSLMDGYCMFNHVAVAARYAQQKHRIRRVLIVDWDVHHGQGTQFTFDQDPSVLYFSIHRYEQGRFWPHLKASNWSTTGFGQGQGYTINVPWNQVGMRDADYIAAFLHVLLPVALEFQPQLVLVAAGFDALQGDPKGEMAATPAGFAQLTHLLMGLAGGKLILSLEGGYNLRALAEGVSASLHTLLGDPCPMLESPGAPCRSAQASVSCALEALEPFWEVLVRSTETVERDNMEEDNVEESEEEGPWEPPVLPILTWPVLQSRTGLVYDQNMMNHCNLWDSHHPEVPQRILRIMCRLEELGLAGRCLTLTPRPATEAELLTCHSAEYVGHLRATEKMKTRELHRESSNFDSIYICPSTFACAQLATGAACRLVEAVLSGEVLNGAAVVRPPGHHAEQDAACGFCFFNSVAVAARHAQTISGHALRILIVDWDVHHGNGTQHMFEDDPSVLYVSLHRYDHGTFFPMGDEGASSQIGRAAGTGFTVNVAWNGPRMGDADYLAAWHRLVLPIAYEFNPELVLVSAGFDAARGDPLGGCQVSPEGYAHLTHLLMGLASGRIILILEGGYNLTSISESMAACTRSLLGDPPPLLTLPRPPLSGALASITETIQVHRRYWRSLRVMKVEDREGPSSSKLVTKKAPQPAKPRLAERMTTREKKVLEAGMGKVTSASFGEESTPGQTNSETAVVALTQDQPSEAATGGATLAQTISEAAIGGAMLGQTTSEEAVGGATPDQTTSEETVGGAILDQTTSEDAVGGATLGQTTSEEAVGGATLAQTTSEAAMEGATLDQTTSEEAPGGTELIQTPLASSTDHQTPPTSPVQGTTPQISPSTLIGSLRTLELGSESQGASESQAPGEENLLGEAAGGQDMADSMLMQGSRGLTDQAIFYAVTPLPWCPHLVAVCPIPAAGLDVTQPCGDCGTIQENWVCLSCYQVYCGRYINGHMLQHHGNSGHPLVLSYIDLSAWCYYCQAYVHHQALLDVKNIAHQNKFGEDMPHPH

Histone deacetylase 8 = molecular target: T2, Histone deacetylase 8 (Homo sapiens, UniProt Q9BY41); assay: Inhibition of human full-length recombinant C-terminal His-tagged HDAC8 expressed in baculovirus infected Sf9 insect cells preincubated for 5 mins followed by HDAC substrate addition and further incubated for 45 mins by fluorescence microplate reader assay
T2 sequence (Q9BY41 whole entry): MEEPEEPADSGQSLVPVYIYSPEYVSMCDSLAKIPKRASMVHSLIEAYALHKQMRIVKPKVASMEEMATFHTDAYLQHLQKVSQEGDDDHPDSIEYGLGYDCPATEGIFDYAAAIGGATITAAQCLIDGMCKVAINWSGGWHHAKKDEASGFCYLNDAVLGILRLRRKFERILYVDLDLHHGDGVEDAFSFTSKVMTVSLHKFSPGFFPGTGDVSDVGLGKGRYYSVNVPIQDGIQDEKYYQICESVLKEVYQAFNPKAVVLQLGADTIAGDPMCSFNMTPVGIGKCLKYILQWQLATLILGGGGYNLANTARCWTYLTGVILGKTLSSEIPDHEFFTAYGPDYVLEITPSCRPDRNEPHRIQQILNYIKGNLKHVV

Focal adhesion kinase 1 = Focal adhesion kinase 1 (Homo sapiens, UniProt Q05397); assay: Inhibition of FAK (unknown origin) by FRET-based Z'-Lyte assay
Sequence of Focal adhesion kinase 1 (Q05397 whole entry): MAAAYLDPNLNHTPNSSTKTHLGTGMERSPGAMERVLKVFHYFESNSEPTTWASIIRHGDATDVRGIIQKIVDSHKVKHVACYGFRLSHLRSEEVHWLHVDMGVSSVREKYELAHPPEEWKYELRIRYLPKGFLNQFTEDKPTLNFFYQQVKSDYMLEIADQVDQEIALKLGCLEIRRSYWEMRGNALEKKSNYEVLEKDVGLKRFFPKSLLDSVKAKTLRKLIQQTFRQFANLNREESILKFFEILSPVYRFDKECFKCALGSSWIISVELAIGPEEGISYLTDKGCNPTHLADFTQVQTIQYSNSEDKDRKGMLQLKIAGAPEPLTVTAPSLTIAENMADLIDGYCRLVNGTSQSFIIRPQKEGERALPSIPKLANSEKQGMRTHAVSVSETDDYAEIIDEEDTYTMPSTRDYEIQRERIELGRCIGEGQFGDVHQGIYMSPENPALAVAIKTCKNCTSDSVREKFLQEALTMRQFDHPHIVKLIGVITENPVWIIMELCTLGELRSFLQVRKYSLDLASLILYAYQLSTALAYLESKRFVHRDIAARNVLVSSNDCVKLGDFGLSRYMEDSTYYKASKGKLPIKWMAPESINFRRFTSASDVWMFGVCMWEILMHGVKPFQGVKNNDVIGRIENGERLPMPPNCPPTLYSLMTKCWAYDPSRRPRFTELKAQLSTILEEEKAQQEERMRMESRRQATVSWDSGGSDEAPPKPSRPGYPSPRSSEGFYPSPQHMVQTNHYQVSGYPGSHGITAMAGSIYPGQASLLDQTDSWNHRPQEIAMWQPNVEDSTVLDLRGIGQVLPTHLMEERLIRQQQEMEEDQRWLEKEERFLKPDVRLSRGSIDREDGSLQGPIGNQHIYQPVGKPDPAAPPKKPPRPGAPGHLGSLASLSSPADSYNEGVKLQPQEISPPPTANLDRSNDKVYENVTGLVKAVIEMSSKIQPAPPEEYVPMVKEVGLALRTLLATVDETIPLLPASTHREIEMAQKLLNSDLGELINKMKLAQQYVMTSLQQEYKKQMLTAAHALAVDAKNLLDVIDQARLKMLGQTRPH
Method in brief: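 Recombinant FAK kinase activity measured with the FRET-based Z'-LYTE format; the same platform was used for a kinase panel (FAK, FLT, FRK, IGF-1R, BTK). IC50 values determined.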

SMILES	inhibition of growth at 10 µM (HCT-116) [%]	inhibition of growth at 10 µM (HT-29) [%]	inhibition of growth at 10 µM (K562) [%]	inhibition in vitro at 10 µM (KG-1) [%]	inhibition of growth at 10 µM (A498 [1]) [%]	inhibition of growth at 10 µM (CAKI-1 [2]) [%]	IC50 (A498 [3]) [µM]	IC50 (CAKI-1 [4]) [µM]	IC50 (Histone deacetylase 1) [µM]	IC50 (Histone deacetylase 2) [µM]	IC50 (Histone deacetylase 3) [µM]	IC50 [5] [µM]	IC50 (Histone deacetylase 8) [µM]	IC50 (Focal adhesion kinase 1) [µM]
C=CCn1c(SCCCCCC(=O)NO)nnc1-c1ccncc1	2.07	41.3	16.1	5.91	11.1	8.62	76.4	89.4	> 300	11.7	222	288	11.1	0.189
Nc1ccccc1NC(=O)c1ccc(CSc2nnc(-c3ccncc3)n2-c2ccccc2)cc1	45.4	37.9	19.6	47.3	72.5	66.9	6.19	8.35	22.1	8.39	113	9.63	5.32	0.0961
CCn1c(SCc2ccc(C(=O)NO)cc2)nnc1-c1ccncc1	1.03	8.34	14.3	7.12	1.67	9.34	203	322	> 300	30.4	174	> 300	> 300	0.254
O=C(O)CCCCCSc1nnc(-c2ccncc2)n1-c1ccccc1	78.5	80.5	72.7	67.2	89.3	94.8	2.35	1.89	8.95	0.64	21.1	10.9	11.1	0.0361
CCn1c(SCCCCCC(=O)Nc2ccccc2N)nnc1-c1ccncc1	6.35	18.6	10.4	3.64	22.3	8.91	77.6	98.3	> 300	27.1	> 300	> 300	198	0.141
CCCC(CCC)C(=O)O [VALPROIC ACID]	–	–	–	–	–	–	2140	2830	84.2	–	–	215	–	–
CNC(=O)c1ccccc1Nc1nc(Nc2ccc(N3CCOCC3)cc2OC)ncc1Cl	–	–	–	–	–	–	0.81	1.05	–	–	–	–	–	–
Nc1ccccc1NC(=O)CCCCCSc1nnc(-c2ccncc2)n1-c1ccccc1	24.5	9.64	15.1	34.9	4.67	1.65	342	215	256	38.7	> 300	159	> 300	0.312
C=CCn1c(SCc2ccc(C(=O)Nc3ccccc3N)cc2)nnc1-c1ccncc1	80.5	70.7	90.1	87.5	97.1	94.8	1.42	1.6	11.8	1.28	42.1	9.96	22.5	0.0156
CCn1c(SCCCCCC(=O)NO)nnc1-c1ccncc1	21.4	9.15	4.09	17.3	5.26	2.06	149	112	76.3	28.9	> 300	270	> 300	0.124
Cn1c(SCCCCCC(=O)O)nnc1-c1ccncc1	20.1	34.2	18.2	55.9	45.3	34.7	12.3	16.5	8.93	7.36	84.6	78.4	12	0.0503
O=C(CCCCCSc1nnc(-c2ccncc2)n1-c1ccccc1)NO	3.56	1.09	8.34	11.2	4.36	–	174	92.4	> 300	32.4	> 300	246	> 300	0.425
CCn1c(SCCCCCC(=O)O)nnc1-c1ccncc1	2.15	9.34	1.58	7.34	4.13	1.06	125	–	184	26.4	156	> 300	> 300	0.0762
Cn1c(SCc2ccc(C(=O)NO)cc2)nnc1-c1ccncc1	–	54	16	72.1	31.8	48.2	20.9	11	14.2	4.35	56.4	14.4	29.8	0.0643
